Tests used:
Assay type in all cases: functional
[1] = system: Mus musculus; experiment: Percent increase in life span at dose 40 mg/kg/day in 10 mice implanted with P388 leukemia cell line
Method in brief: (§1)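 Female DBA2 mice inoculated iv on day 0 with 10^4 P388 cells; single iv treatment on day 1 with drug as sulfate salt in physiological saline. Survival followed; %ILS from all deaths and survivors as (T/C × 100) − 100, maximal MST 30 days; survivors counted on days 30 and 60. Most experiments confirmed three times.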

[2] = system: Mus musculus; experiment: Number of survivors on 60th day at dose 20 mg/kg/day in 10 mice implanted with P388 leukemia cell line; 0/10
[3] = system: Mus musculus; experiment: Number of survivors on 60th day at dose 40 mg/kg/day in 10 mice implanted with P388 leukemia cell line; 0/10
[4] = system: Mus musculus; experiment: Number of survivors on 30th day at dose 40 mg/kg/day in 10 mice implanted with P388 leukemia cell line; 0/10
[5] = system: Mus musculus; experiment: Number of survivors on 30th day at dose 50 mg/kg/day in 10 mice implanted with P388 leukemia cell line; 0/10
[6] = system: Mus musculus; experiment: Number of survivors on 60th day at dose 10 mg/kg/day in 10 mice implanted with P388 leukemia cell line; 0/10
[7] = system: Mus musculus; experiment: Percent increase in life span at dose 50 mg/kg/day in 10 mice implanted with P388 leukemia cell line; method in brief: as §1
[8] = system: Mus musculus; experiment: Number of survivors on 30th day at dose 20 mg/kg/day in 10 mice implanted with P388 leukemia cell line; 0/10
[9] = system: Mus musculus; experiment: Number of survivors on 60th day at dose 50 mg/kg/day in 10 mice implanted with P388 leukemia cell line; 0/10
[10] = system: Mus musculus; experiment: Percent increase in life span at dose 20 mg/kg/day in 10 mice implanted with P388 leukemia cell line; method in brief: as §1
[11] = system: Mus musculus; experiment: Number of survivors on 30th day at dose 10 mg/kg/day in 10 mice implanted with P388 leukemia cell line; 0/10
[12] = system: Mus musculus; experiment: Number of survivors of DBA2 mice on 30th day after inoculation with L1210 leukemia cell line intravenously at a dose of 55 mg/kg/day; 0/10; conditions: route intravenous
[13] = system: Mus musculus; experiment: Number of survivors on 30th day at dose 55 mg/kg/day in 10 mice implanted with P388 leukemia cell line
[14] = system: Mus musculus; experiment: Number of survivors of DBA2 mice on 60th day after inoculation with L1210 leukemia cell line intravenously at a dose of 50 mg/kg/day; 0/10; conditions: route intravenous
[15] = system: Mus musculus; experiment: Number of survivors on 30th day at dose 60 mg/kg/day in 10 mice implanted with P388 leukemia cell line
[16] = system: Mus musculus; experiment: Number of survivors on 60th day at dose 50 mg/kg/day in 10 mice implanted with P388 leukemia cell line
[17] = system: Mus musculus; experiment: Number of survivors on 30th day at dose 70 mg/kg/day in 10 mice implanted with P388 leukemia cell line
[18] = system: Mus musculus; experiment: Number of survivors of DBA2 mice on 60th day after inoculation with L1210 leukemia cell line intravenously at a dose of 55 mg/kg/day; 0/10; conditions: route intravenous
[19] = system: Mus musculus; experiment: Percent increase in life span at dose 60 mg/kg/day in 10 mice implanted with P388 leukemia cell line; method in brief: as §1
[20] = system: Mus musculus; experiment: Percent increase in life span of DBA2 mice after inoculation with L1210 leukemia intravenously at a dose of 55 mg/kg per day; conditions: route intravenous
Method in brief: (§2)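 Female DBA2 mice inoculated iv on day 0 with 10^4 L1210 cells; drugs given iv as sulfate salts in physiological saline, mostly once on day 1. %ILS from all deaths and survivors as (T/C × 100) − 100; survivors scored on days 30 and 60.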

[21] = system: Mus musculus; experiment: Number of survivors on 60th day at dose 70 mg/kg/day in 10 mice implanted with P388 leukemia cell line; method in brief: as §1
[22] = system: Mus musculus; experiment: Number of survivors on 60th day at dose 40 mg/kg/day in 10 mice implanted with P388 leukemia cell line
[23] = system: Mus musculus; experiment: Number of survivors on 60th day at dose 30 mg/kg/day in 10 mice implanted with P388 leukemia cell line
[24] = system: Mus musculus; experiment: Percent increase in life span at dose 55 mg/kg/day in 10 mice implanted with P388 leukemia cell line; method in brief: as §1
[25] = system: Mus musculus; experiment: Number of survivors on 60th day at dose 60 mg/kg/day in 10 mice implanted with P388 leukemia cell line; method in brief: as §1
[26] = system: Mus musculus; experiment: Percent increase in life span of DBA2 mice after inoculation with L1210 leukemia intravenously at a dose of 50 mg/kg per day; conditions: route intravenous; method in brief: as §2
[27] = system: Mus musculus; experiment: Number of survivors of DBA2 mice on 30th day after inoculation with L1210 leukemia cell line intravenously at a dose of 50 mg/kg/day; 0/10; conditions: route intravenous
[28] = system: Mus musculus; experiment: Number of survivors on 30th day at dose 30 mg/kg/day in 10 mice implanted with P388 leukemia cell line
[29] = system: Mus musculus; experiment: Number of survivors on 30th day at dose 50 mg/kg/day in 10 mice implanted with P388 leukemia cell line
[30] = system: Mus musculus; experiment: Number of survivors on 60th day at dose 55 mg/kg/day in 10 mice implanted with P388 leukemia cell line
[31] = system: Mus musculus; experiment: Percent increase in life span at dose 30 mg/kg/day in 10 mice implanted with P388 leukemia cell line; method in brief: as §1
[32] = system: Mus musculus; experiment: Percent increase in life span at dose 70 mg/kg/day in 10 mice implanted with P388 leukemia cell line; method in brief: as §1
[33] = system: Mus musculus; experiment: Number of survivors on 30th day at dose 40 mg/kg/day in 10 mice implanted with P388 leukemia cell line

CCOC(=O)[C@H](CCC(=O)O)NC(=O)[C@@]1(O)[C@H](O)[C@]2(CC)C=CCN3CC[C@@]4(c5cc([C@@]6(C(=O)OC)C[C@H]7C[N@](CCc8c6[nH]c6ccccc86)C[C@](O)(CC)C7)c(OC)cc5N(C)[C@@]14C)[C@@H]32
ILS at 40 mg/kg/day [1]: 34.5% | Survivors [2]: 0 | Survivors [3]: 0 | Survivors [4]: 0 | Survivors [5]: 0 | Survivors [6]: 0 | ILS at 50 mg/kg/day [7]: 2.8% | Survivors [8]: 0 | Survivors [9]: 0 | ILS at 20 mg/kg/day [10]: 10% | Survivors [11]: 0

CC[C@]1(O)C[C@@H]2C[N@](CCc3c([nH]c4ccccc34)[C@@](C(=O)OC)(c3cc4c(cc3OC)N(C)[C@@]3(C)[C@@](O)(C(=O)N[C@@H](Cc5c[nH]c6ccccc56)C(=O)OC)[C@H](O)[C@]5(CC)C=CCN6CC[C@]43[C@@H]65)C2)C1
ILS at 40 mg/kg/day [1]: 42.8% | Survivors [12]: 0 | Survivors [13]: 2 | Survivors [14]: 0 | Survivors [15]: 3 | Survivors [16]: 1 | Survivors [17]: 5 | Survivors [18]: 0 | ILS at 60 mg/kg/day [19]: 132% | ILS at 55 mg/kg/day [20]: 60.2% | Survivors [21]: 3 | Survivors [22]: 0 | Survivors [23]: 0 | ILS at 55 mg/kg/day [24]: 85.8% | Survivors [25]: 2 | ILS at 50 mg/kg/day [26]: 47.4% | Survivors [27]: 0 | Survivors [28]: 0 | Survivors [29]: 1 | ILS at 50 mg/kg/day [7]: 110% | Survivors [30]: 1 | ILS at 30 mg/kg/day [31]: 33.9% | ILS at 70 mg/kg/day [32]: 145% | Survivors [33]: 0

Source: ChEMBL document CHEMBL1122917, “Vinblastin-23-oyl amino acid derivatives: chemistry, physicochemical data, toxicity, and antitumor activities against P388 and L1210 leukemias” (J Med Chem, 1985)
